Assay [1] has as its target T1, Gonadotropin-releasing hormone receptor (Rattus norvegicus) (UniProt P30969).
T1 sequence (whole entry): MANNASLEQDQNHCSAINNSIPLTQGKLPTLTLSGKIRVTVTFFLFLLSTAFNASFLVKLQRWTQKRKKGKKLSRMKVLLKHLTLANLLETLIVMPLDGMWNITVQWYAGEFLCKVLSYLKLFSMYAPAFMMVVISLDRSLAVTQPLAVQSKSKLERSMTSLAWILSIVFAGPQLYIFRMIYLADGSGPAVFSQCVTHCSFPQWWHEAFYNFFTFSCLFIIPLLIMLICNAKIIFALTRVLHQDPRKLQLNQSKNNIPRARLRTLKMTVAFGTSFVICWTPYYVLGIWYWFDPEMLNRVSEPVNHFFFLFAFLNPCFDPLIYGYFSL
Briefly: Antiovulatory activity on proestrus was measured by administering as a solution in 50% propylene glycol / 0.9% saline in rat. The format is functional.

Assay [2] has as its target T1, Gonadotropin-releasing hormone receptor (Rattus norvegicus). Kind of assay: Antiovulatory activity on diestrus II following administration as a solution in corn oil (24h earlier) in rat. The format is functional, organism-based. The gist of the method: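 Female rats with at least two normal 4-day cycles before the test cycle were selected. They received the analogue sc in corn oil at noon on diestrus II, 24 h before the proestrus dosing time. On the morning of expected estrus the oviducts were examined under a dissecting microscope, and freshly ovulated eggs were counted. ED50 was taken from percent ovulating versus log-dose, with 10 rats per dose group and usually three or more dose groups.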

The target is the same in assay [3]. Kind of assay: Antiovulatory activity on proestrus following administration of solution in corn oil in rat. The format is functional, organism-based. The gist of the method: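 Rats with at least two normal 4-day cycles were used. They were injected sc with the analogue in corn oil at noon on proestrus, about 2 h before the preovulatory LH-RH surge. Oviducts were removed on the morning of expected estrus and checked microscopically for fresh eggs, which were counted. ED50 came from percent of females ovulating plotted against log-dose, with 10 animals per dose group.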

Square brackets hold non-standard residues; d marks the D form. Peptide text beside a SMILES is read from it. d(hArg(Et2)) = CCN=C(NCC)NCCCC[C@@H](N)C(=O)O; dPhe(4-Cl) = N[C@H](Cc1ccc(Cl)cc1)C(=O)O; d2Nal = N[C@H](Cc1ccc2ccccc2c1)C(=O)O

`CCCCNC(=NCCCC[C@@H](NC(=O)[C@H](Cc1ccc(O)cc1)NC(=O)[C@H](CO)NC(=O)[C@@H](Cc1c[nH]c2ccccc12)NC(=O)[C@@H](Cc1ccc(Cl)cc1)NC(=O)[C@@H](Cc1ccc2ccccc2c1)NC(C)=O)C(=O)N[C@@H](CC(C)C)C(=O)N[C@@H](CCCN=C(N)N)C(=O)N1CCC[C@H]1C(=O)N[C@H](C)C(N)=O)NCCCC`: the ED50 (ug injection-1) in assay [1] is 3.4; in assay [2], over 16. Compound `CCNC(=NCCCC[C@@H](NC(=O)[C@H](Cc1ccc(O)cc1)NC(=O)[C@H](CO)NC(=O)[C@@H](Cc1c[nH]c2ccccc12)NC(=O)[C@@H](Cc1ccc(Cl)cc1)NC(=O)[C@@H](Cc1c[nH]c2ccccc12)NC(C)=O)C(=O)N[C@@H](CC(C)C)C(=O)N[C@@H](CCCN=C(N)N)C(=O)N1CCC[C@H]1C(=O)NCC(N)=O)NCC` came in with an ED50 (ug injection-1) in assay [3] of 3.4. For the compound `CCNC(=NCCCC[C@@H](NC(=O)[C@H](Cc1ccc(O)cc1)NC(=O)[C@H](CO)NC(=O)[C@@H](Cc1cccnc1)NC(=O)[C@@H](Cc1ccc(Cl)cc1)NC(=O)[C@@H](Cc1ccc2ccccc2c1)NC(C)=O)C(=O)N[C@@H](CC(C)C)C(=O)N[C@@H](CCCN=C(N)N)C(=O)N1CCC[C@H]1C(=O)N[C@H](C)C(N)=O)NCC`, the ED50 (ug injection-1) in assay [1] was 0.6; in assay [2] it was over 4. Consider `CCCNC(=NCCCC[C@@H](NC(=O)[C@H](Cc1ccc(O)cc1)NC(=O)[C@H](CO)NC(=O)[C@@H](Cc1c[nH]c2ccccc12)NC(=O)[C@@H](Cc1ccc(Cl)cc1)NC(=O)[C@@H](Cc1ccc(Cl)cc1)NC(C)=O)C(=O)N[C@@H](CC(C)C)C(=O)N[C@@H](CCCN=C(N)N)C(=O)N1CCC[C@H]1C(=O)N[C@H](C)C(N)=O)NCCC`, for which the ED50 (ug injection-1) in assay [1] was 2.6; in assay [3], 2; in assay [2], 14. In the case of `CCNC(=NCCCC[C@@H](NC(=O)[C@H](Cc1ccc(O)cc1)NC(=O)[C@H](CO)NC(=O)[C@@H](Cc1c[nH]c2ccccc12)NC(=O)[C@@H](Cc1ccc(Cl)cc1)NC(=O)[C@@H](Cc1ccc(Cl)cc1)NC(C)=O)C(=O)N[C@@H](CC(C)C)C(=O)NC(CCCN=C(N)N)C(=O)N1CCC[C@H]1C(=O)N[C@H](C)C(N)=O)NCC` (stereo partly drawn), the ED50 (ug injection-1) was found to be 1.7 in assay [1], 1.6 in assay [3] and 3.3 in assay [2]. In the case of `CCNC(=NCCCC[C@@H](NC(=O)[C@H](Cc1ccc(O)cc1)NC(=O)[C@H](CO)NC(=O)[C@@H](Cc1ccc2ccccc2c1)NC(=O)[C@@H](Cc1ccc(Cl)cc1)NC(=O)[C@@H](Cc1ccc2ccccc2c1)NC(C)=O)C(=O)N[C@@H](CC(C)C)C(=O)N[C@@H](CCCN=C(N)N)C(=O)N1CCC[C@H]1C(=O)N[C@H](C)C(N)=O)NCC`, the ED50 (ug injection-1) in assay [3] was 1.7. For `CCNC(=NCCCC[C@@H](NC(=O)[C@H](Cc1ccc(O)cc1)NC(=O)[C@H](CO)NC(=O)[C@@H](Cc1c[nH]c2ccccc12)NC(=O)[C@@H](Cc1ccc(Cl)cc1)NC(=O)[C@@H](Cc1ccc2ccccc2c1)NC(C)=O)C(=O)N[C@@H](CC(C)C)C(=O)N[C@@H](CCCN=C(N)N)C(=O)N1CCC[C@H]1C(=O)N[C@H](C)C(N)=O)NCC` (stereo in doubt), the figures for the ED50 (ug injection-1) in assay [1], in assay [3] and in assay [2] were 0.7, 0.5 and 2.5, respectively. On the same counts, the results for `CCNC(=NCCCC[C@@H](NC(=O)[C@H](Cc1ccc(O)cc1)NC(=O)[C@H](CO)NC(=O)[C@@H](Cc1c[nH]c2ccccc12)NC(=O)[C@@H](Cc1ccc(Cl)cc1)NC(=O)[C@@H](Cc1ccc(Cl)cc1)NC(C)=O)C(=O)N[C@@H](CC(C)C)C(=O)N[C@@H](CCCN=C(N)N)C(=O)N1CCC[C@H]1C(=O)NCC(N)=O)NCC` are 2, 2.4 and 16. In the case of `CCNC(=NCCCC[C@@H](NC(=O)[C@H](Cc1ccc(O)cc1)NC(=O)[C@H](CO)NC(=O)[C@@H](Cc1c[nH]c2ccccc12)NC(=O)[C@@H](Cc1ccc(Cl)cc1)NC(=O)[C@@H](Cc1ccc2ccccc2c1)NC(C)=O)C(=O)N[C@@H](CC(C)C)C(=O)N[C@@H](CCCN=C(N)N)C(=O)N1CCC[C@H]1C(=O)NCC(N)=O)NCC`, the ED50 (ug injection-1) in assay [1] is 2; in assay [3] it was 1; in assay [2], 2.5. As for `CC(=O)N[C@H](Cc1ccc(Cl)cc1)C(=O)N[C@H](Cc1ccc(Cl)cc1)C(=O)N[C@H](Cc1c[nH]c2ccccc12)C(=O)N[C@@H](CO)C(=O)N[C@@H](Cc1ccc(O)cc1)C(=O)N[C@H](CCCCN=C(NC(C)C)NC(C)C)C(=O)N[C@@H](CC(C)C)C(=O)N[C@@H](CCCN=C(N)N)C(=O)N1CCC[C@H]1C(=O)N[C@H](C)C(N)=O`, the ED50 (ug injection-1) in assay [1] is 16; in assay [2] it was over 16. On the same counts, the results for `CCNC(=NCCCC[C@@H](NC(=O)[C@H](Cc1ccc(O)cc1)NC(=O)[C@H](CO)NC(=O)[C@@H](Cc1c[nH]c2ccccc12)NC(=O)[C@@H](Cc1ccc(Cl)cc1)NC(=O)[C@@H](Cc1ccc2ccccc2c1)NC(C)=O)C(=O)N[C@@H](CC(C)C)C(=O)N[C@@H](CCCN=C(N)N)C(=O)N1CCC[C@H]1C(=O)N[C@H](C)C(N)=O)NCC` (stereo in doubt; 25) are 0.5 and under 4.

In assay [1], `CCCNC(=NCCCC[C@@H](NC(=O)[C@H](Cc1ccc(O)cc1)NC(=O)[C@H](CO)NC(=O)[C@@H](Cc1ccc2ccccc2c1)NC(=O)[C@@H](Cc1ccc(F)cc1)NC(=O)[C@@H](Cc1ccc2ccccc2c1)NC(C)=O)C(=O)N[C@@H](CC(C)C)C(=O)N[C@@H](CCCN=C(N)N)C(=O)N1CCC[C@H]1C(=O)NCC(N)=O)NCCC` returned an ED50 (ug injection-1) of 7.5. On to `CCNC(=O)[C@@H]1CCCN1C(=O)[C@H](CCCN=C(N)N)NC(=O)[C@H](CC(C)C)NC(=O)[C@@H](CCCCN=C(NCC)NCC)NC(=O)[C@H](Cc1ccc(O)cc1)NC(=O)[C@H](CO)NC(=O)[C@@H](Cc1c[nH]c2ccccc12)NC(=O)[C@@H](Cc1ccc(Cl)cc1)NC(=O)[C@@H](Cc1ccc2ccccc2c1)NC(C)=O`, for which the results for the ED50 (ug injection-1) in assay [1] and in assay [2] were 2.4 and over 16, respectively. Consider `CC(=O)N[C@H](Cc1ccc2ccccc2c1)C(=O)N[C@H](Cc1ccc(Cl)cc1)C(=O)N[C@H](Cc1cccnc1)C(=O)N[C@@H](CO)C(=O)N[C@@H](Cc1ccc(O)cc1)C(=O)N[C@H](CCCN=C(N)N)C(=O)N[C@@H](CC(C)C)C(=O)N[C@@H](CCCN=C(N)N)C(=O)N1CCC[C@H]1C(=O)N[C@H](C)C(N)=O`, for which the ED50 (ug injection-1) came to 0.5 in assay [1] and 0.3 in assay [3]. Regarding `CCNC(=NCCCC[C@@H](NC(C)=O)C(=O)N[C@H](Cc1ccc(Cl)cc1)C(=O)N[C@H](Cc1c[nH]c2ccccc12)C(=O)N[C@@H](CO)C(=O)N[C@@H](Cc1ccc(O)cc1)C(=O)N[C@H](Cc1ccc2ccccc2c1)C(=O)N[C@@H](CC(C)C)C(=O)N[C@@H](CCCN=C(N)N)C(=O)N1CCC[C@H]1C(=O)N[C@H](C)C(N)=O)NCC`, the ED50 (ug injection-1) in assay [1] worked out at 8. As for `CCNC(=NCCCC[C@@H](NC(=O)[C@H](Cc1ccc(O)cc1)NC(=O)[C@H](CO)NC(=O)[C@@H](Cc1c[nH]c2ccccc12)NC(=O)[C@@H](Cc1ccc(Cl)cc1)NC(=O)[C@@H](Cc1ccc2ccccc2c1)NC(C)=O)C(=O)N[C@@H](CC(C)C)C(=O)N[C@@H](CCCN=C(N)N)C(=O)N1CCC[C@H]1C(=O)NNC(N)=O)NCC`, the ED50 (ug injection-1) in assay [1] stood at 0.55; in assay [2], 9.5. As for `CCNC(=NCCCC[C@@H](NC(=O)[C@H](Cc1ccc(O)cc1)NC(=O)[C@H](CO)NC(=O)[C@@H](Cc1c[nH]c2ccccc12)NC(=O)[C@@H](Cc1ccc(Cl)cc1)NC(=O)[C@@H](Cc1ccc2ccccc2c1)NC(C)=O)C(=O)N[C@@H](Cc1c[nH]c2ccccc12)C(=O)N[C@@H](CCCN=C(N)N)C(=O)N1CCC[C@H]1C(=O)N[C@H](C)C(N)=O)NCC`, the ED50 (ug injection-1) in assay [1] is 1.2. The same measure, in the same setting: under `CCNC(=NCCCC[C@@H](NC(=O)[C@H](Cc1ccc(O)cc1)NC(=O)[C@H](CO)NC(=O)[C@@H](Cc1cccnc1)NC(=O)[C@@H](Cc1ccc(F)cc1)NC(=O)[C@@H](Cc1ccc2ccccc2c1)NC(C)=O)C(=O)N[C@@H](CC(C)C)C(=O)N[C@@H](CCCN=C(N)N)C(=O)N1CCC[C@H]1C(=O)N[C@H](C)C(N)=O)NCC` stands 0.7. With `CCNC(=NCCCC[C@@H](NC(=O)[C@H](Cc1ccc(O)cc1)NC(=O)[C@H](CO)NC(=O)[C@@H](Cc1c[nH]c2ccccc12)NC(=O)[C@@H](Cc1ccc(Cl)cc1)NC(=O)[C@@H](Cc1ccc2ccccc2c1)NC(C)=O)C(=O)N[C@@H](Cc1ccccc1)C(=O)N[C@@H](CCCN=C(N)N)C(=O)N1CCC[C@H]1C(=O)N[C@H](C)C(N)=O)NCC` (Ac-[d2Nal][dPhe(4-Cl)][dW]SY[d(hArg(Et2))]FRP[dA]-NH2), the values for the ED50 (ug injection-1) in assay [1] and in assay [2] were 0.75 and 8, respectively. On to `CCNC(=NCCCC[C@H](NC(=O)[C@H](CO)NC(=O)[C@@H](Cc1c[nH]c2ccccc12)NC(=O)[C@@H](Cc1ccc(Cl)cc1)NC(=O)[C@@H](CCCCN=C(NCC)NCC)NC(C)=O)C(=O)N[C@H](Cc1ccc(O)cc1)C(=O)N[C@@H](Cc1c[nH]c2ccccc12)C(=O)N[C@@H](CCCN=C(N)N)C(=O)N1CCC[C@H]1C(=O)N[C@H](C)C(N)=O)NCC`, for which the ED50 (ug injection-1) in assay [1] is over 16.

For the origin of these results see ChEMBL document CHEMBL1123964, “Potent, long-acting luteinizing hormone-releasing hormone antagonists containing new synthetic amino acids: N,N'-dialkyl-D-homoarginines” (J Med Chem, 1988).
